Drawing on ChEMBL document CHEMBL1130328, “Synthesis and pharmacological activity of deltorphin and dermorphin-related glycopeptides” (J Med Chem, 1997), this text covers IC50 and Ki for ten molecules.

Experiment [1] is filed under the species Cavia porcellus. Briefly: Bioactivity in vitro in guinea pig ileum (GPI) isolated organ preparation. Format: functional. The procedure, abridged:
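Guinea pig ileum segment (2–3 cm) in 20 mL bath with 70 μM hexamethonium and 0.125 μM mepyramine, 95% O2/5% CO2, 36 °C. Transmural stimulation 0.5 ms pulses at 0.1 Hz, 1.5× maximal-twitch voltage. 1 g load, 45 min equilibration, isotonic recording. Dose–response curves run against a reference agonist. Means of six experiments.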

Experiment [2] has as its target Mu-type opioid receptor (Rattus norvegicus, UniProt P33535). As to the kind of experiment: Opioid receptor mu 1 binding affinity by displacement of radioligand [3H][DAla,MePhe,Gly-ol]enkephalin (DAGO) from rat brain membrane synaptosomes. It is filed as subcellular. The procedure, abridged: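 Rat brain (male Sprague–Dawley) P2 synaptosomes, preincubated to remove endogenous opioids and washed. Incubated 120 min at 22 °C, 1.6 mg protein, in duplicate, with 0.62 nM [3H]DPDPE (δ) or 0.68 nM [3H]DAGO (μ). Nonspecific binding with 1–2 μM unlabelled ligand. Filtration, scintillation counting. Five to seven concentrations. Ki from IC50 by Cheng–Prusoff, mean ± SE, n = 3–9.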

Experiment [3] concerns the target Delta-type opioid receptor (Rattus norvegicus, UniProt P33533). Briefly: Opioid receptor delta 1 binding affinity by displacement of radioligand [3H][D-Pen]-enkephalin (DPDPE) from rat brain membrane synaptosomes. It is filed as subcellular.
For experiment [4], the species on record is Oryctolagus cuniculus. Briefly: Bioactivity in vitro in rabbit jejunum (RJ) isolated organ preparation. Format: functional. The procedure, abridged: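 Rabbit jejunum on isotonic transducer under 1 g load, equilibrated 45 min while recording spontaneous activity without washing. Dose–response curves run against a reference agonist. At least four jejunum preparations, each from a different rabbit. Means of six experiments.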

Sequence of Delta-type opioid receptor (P33533 whole entry): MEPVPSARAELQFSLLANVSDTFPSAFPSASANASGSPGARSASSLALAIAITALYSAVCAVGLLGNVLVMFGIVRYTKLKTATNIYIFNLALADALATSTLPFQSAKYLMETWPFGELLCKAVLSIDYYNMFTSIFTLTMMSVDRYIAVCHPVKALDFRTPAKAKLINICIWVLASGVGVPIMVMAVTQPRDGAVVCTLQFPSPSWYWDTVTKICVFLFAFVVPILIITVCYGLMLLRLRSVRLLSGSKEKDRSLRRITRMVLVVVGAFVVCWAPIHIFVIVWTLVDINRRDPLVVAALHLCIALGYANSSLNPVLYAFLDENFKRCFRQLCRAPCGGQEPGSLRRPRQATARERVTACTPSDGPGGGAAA
Sequence of Mu-type opioid receptor (P33535 whole entry): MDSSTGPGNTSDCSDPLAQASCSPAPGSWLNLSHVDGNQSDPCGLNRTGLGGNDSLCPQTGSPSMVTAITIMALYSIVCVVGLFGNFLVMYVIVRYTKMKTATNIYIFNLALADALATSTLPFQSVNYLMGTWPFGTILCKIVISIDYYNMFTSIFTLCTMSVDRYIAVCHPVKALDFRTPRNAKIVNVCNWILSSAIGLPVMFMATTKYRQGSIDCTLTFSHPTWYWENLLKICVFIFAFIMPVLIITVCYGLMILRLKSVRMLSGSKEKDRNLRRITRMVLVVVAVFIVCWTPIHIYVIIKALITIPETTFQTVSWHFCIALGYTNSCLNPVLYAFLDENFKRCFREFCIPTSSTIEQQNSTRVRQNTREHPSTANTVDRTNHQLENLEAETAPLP

Regarding `C[C@H](O[C@H]1O[C@@H](CO)[C@H](O)[C@@H](O)[C@@H]1O)[C@H](NC(=O)[C@@H]1CCCN1C(=O)[C@H](Cc1ccc(O)cc1)NC(=O)CNC(=O)[C@H](Cc1ccccc1)NC(=O)[C@@H](C)NC(=O)[C@@H](N)Cc1ccc(O)cc1)C(=O)NCC(N)=O`, in experiment [1], the midpoint of inhibition, the IC50, lay at 0.0031 µM. For the same molecule, the Ki (commonly a measure of affinity in units of concentration, obtained from inhibition or displacement) came out at 0.00029 µM in experiment [2] and 0.067 µM in experiment [3].
For `CC(=O)OC[C@@H]1O[C@H](O[C@@H](C)[C@H](NC(=O)[C@@H](NC(=O)[C@@H](NC(=O)[C@H](CC(=O)O)NC(=O)[C@H](Cc2ccccc2)NC(=O)[C@@H](C)NC(=O)[C@@H](N)Cc2ccc(O)cc2)C(C)C)C(C)C)C(=O)NCC(N)=O)[C@@H](OC(C)=O)[C@H](OC(C)=O)[C@H]1OC(C)=O`, the IC50 (in general, the concentration that gives 50% inhibition) in experiment [4] was 0.89 µM. Further, the Ki is 0.635 µM in experiment [2] and 0.0013 µM in experiment [3].
`CC(=O)OC[C@@H]1O[C@H](O[C@H](C)[C@H](NC(=O)[C@@H]2CCCN2C(=O)[C@H](Cc2ccc(O)cc2)NC(=O)CNC(=O)[C@H](Cc2ccccc2)NC(=O)[C@@H](C)NC(=O)[C@@H](N)Cc2ccc(O)cc2)C(=O)NCC(N)=O)[C@@H](OC(C)=O)[C@H](OC(C)=O)[C@H]1OC(C)=O`: the IC50 in experiment [1] came to 0.0221 µM. Also, the Ki in experiment [2] is 0.00046 µM; in experiment [3] it was 0.0868 µM.
`CC(C)[C@H](NC(=O)[C@H](CC(=O)O)NC(=O)[C@H](Cc1ccccc1)NC(=O)[C@@H](C)NC(=O)[C@@H](N)Cc1ccc(O)cc1)C(=O)N[C@H](C(=O)N[C@H](C(=O)NCC(N)=O)[C@@H](C)O[C@H]1O[C@H](CO)[C@@H](O)[C@H](O)[C@H]1O)C(C)C` gave a concentration for half-maximal inhibition (IC50) in experiment [4] of 0.995 µM. The results for the Ki in experiment [2] and in experiment [3] were 0.579 µM and 0.00155 µM, respectively.
In experiment [1], `C[C@@H](NC(=O)[C@@H](N)Cc1ccc(O)cc1)C(=O)N[C@@H](Cc1ccccc1)C(=O)N[C@H](C(=O)N[C@@H](Cc1ccc(O)cc1)C(=O)N1CCC[C@H]1C(=O)N[C@@H](CO)C(N)=O)[C@@H](C)O[C@H]1O[C@H](CO)[C@@H](O)[C@H](O)[C@H]1O` showed an IC50 of 3.4 µM. Moreover, the Ki in experiment [2] amounted to 1.7 µM; in experiment [3] it was 1.76 µM.
Consider `CC(=O)OC[C@H]1O[C@H](O[C@H](C)[C@H](NC(=O)[C@H](Cc2ccccc2)NC(=O)[C@@H](C)NC(=O)[C@@H](N)Cc2ccc(O)cc2)C(=O)N[C@H](C(=O)N[C@H](C(=O)NCC(N)=O)C(C)C)C(C)C)[C@H](OC(C)=O)[C@@H](OC(C)=O)[C@@H]1OC(C)=O`, for which, in experiment [4], the IC50 was above 4 µM. Moreover, the Ki came out at 1.52 µM in experiment [2] and 2.11 µM in experiment [3].
For `CC(C)[C@H](NC(=O)[C@@H](NC(=O)[C@@H](NC(=O)[C@H](Cc1ccccc1)NC(=O)[C@@H](C)NC(=O)[C@@H](N)Cc1ccc(O)cc1)[C@@H](C)O[C@H]1O[C@H](CO)[C@@H](O)[C@@H](O)[C@H]1O)C(C)C)C(=O)NCC(N)=O`, in that order: above 4 µM, 1.99 µM and 9.5 µM.
As to `CC(=O)OC[C@H]1O[C@H](O[C@H](C)[C@H](NC(=O)[C@H](Cc2ccccc2)NC(=O)[C@@H](C)NC(=O)[C@@H](N)Cc2ccc(O)cc2)C(=O)N[C@@H](Cc2ccc(O)cc2)C(=O)N2CCC[C@H]2C(=O)N[C@@H](CO)C(N)=O)[C@H](OC(C)=O)[C@H](OC(C)=O)[C@H]1OC(C)=O`, the IC50 in experiment [1] was above 4 µM. Further, the values for the inhibition constant Ki in experiment [2] and in experiment [3] were 4.4 µM and 22.6 µM, respectively.
In turn, `CC(C)[C@H](NC(=O)[C@H](CC(=O)O)NC(=O)[C@H](Cc1ccccc1)NC(=O)[C@@H](C)NC(=O)[C@@H](N)Cc1ccc(O)cc1)C(=O)N[C@H](C(=O)NCC(N)=O)C(C)C` [DELTORPHIN C] came in with an IC50 in experiment [4] of 0.51 µM.
In the case of `C[C@@H](NC(=O)[C@@H](N)Cc1ccc(O)cc1)C(=O)N[C@@H](Cc1ccccc1)C(=O)NCC(=O)N[C@@H](Cc1ccc(O)cc1)C(=O)N1CCC[C@H]1C(=O)N[C@@H](CO)C(N)=O` [DERMORPHIN], the IC50 in experiment [1] was 0.0021 µM. Besides, in experiment [2], the Ki came out at 0.00028 µM.
